KCNQ1 act – human KCNQ1 channel potentiation or activation | CHO-K1 KCNQ1, thallium flux FluxOR fluorescence; stronger effect = higher value | P51787 | 310,000 compounds, 0.35% hits | B-score at 10 µM;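 active = fluorescence ratio B-score, a plate-corrected score, at least three library SD, with initial intensity B-score within 5 SD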
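Assay system: CHO-K1 cells stably expressing KCNQ1. Medium: assay buffer for compound exposure, DMSO matched across wells. Timing: 37 °C overnight plating, 90-min dark dye load, 20-min compound pretreatment. Signal: kinetic FluxOR fluorescence, 10 s baseline plus 110 s post-stimulus.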
hERG protect – hERG (human) protection from proarrhythmic block | Q12809 | CHO-hERG, FluxOR thallium flux, dofetilide IC70 present | activation (rescue from dofetilide block), less the hit threshold, % at 10 µM | 310,000 compounds, 0.51% hits;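 active = activation above the mean of controls blocked by dofetilide plus 5 SD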;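 note: thallium influx through hERG after potassium depolarization seen as dye fluorescence rise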
KCNQ1 block – inhibitors of human KCNQ1 potassium channel; CHO-K1 KCNQ1, FluxOR thallium flux fluorescence; stronger effect = higher value; P51787; 310,000 compounds, 1.3% hits; B-score at 10 µM;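 active = compounds whose thallium flux B-score, printed positive for inhibition, exceeds three library SD while starting fluorescence stays within three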;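 note: channel opened by potassium depolarization with thallium stimulus after 20 min compound exposure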
KCNK3 inh – human KCNK3 channel inhibition, primary screen; O14649; CHO-KCNK3 thallium flux, FluxOR fluorescence; stronger effect = lower value; B-score at 10 µM; 340,000 compounds, 0.84% hits; AID 602410;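 active = B-score under library mean minus 4 SD, starting fluorescence ratio at most library mean plus 5 SD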;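 note: more negative B-score means stronger inhibition of thallium flux through KCNK3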
Kir21 block – Kir2.1 (mouse) channel inhibition; HEK293-Kir2.1, FluxOR thallium flux fluorescence; stronger effect = lower value; B-score at 10 µM; 310,000 compounds, 0.85% hits; AID 1672;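 active = fluorescence ratio B-score at or below minus 3 SD of library scores, with starting-brightness B-score within 2 SD, cut at about -4.2 in these data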;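 note: channel flux triggered by added potassium and thallium sulfate stimulus; B-score of peak minus minimum fluorescence over baseline after thallium stimulus; more negative B-score means stronger Kir2.1 block with less thallium influx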
KCNK9 block – blocks the human KCNK9 two-pore domain potassium channel; AID 488922; B-score at 10 µM; HEK293 KCNK9, FluxOR thallium flux fluorescence; stronger effect = lower value; 310,000 compounds, 1.2% hits;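 active = ratio B-score over 3 SD below the library mean, with starting fluorescence within 5 SD of its mean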;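 note: negative B-score means less thallium flux so channel inhibition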
Target sequence (Q9NPC2 whole entry, looked up, the tested form may be a part): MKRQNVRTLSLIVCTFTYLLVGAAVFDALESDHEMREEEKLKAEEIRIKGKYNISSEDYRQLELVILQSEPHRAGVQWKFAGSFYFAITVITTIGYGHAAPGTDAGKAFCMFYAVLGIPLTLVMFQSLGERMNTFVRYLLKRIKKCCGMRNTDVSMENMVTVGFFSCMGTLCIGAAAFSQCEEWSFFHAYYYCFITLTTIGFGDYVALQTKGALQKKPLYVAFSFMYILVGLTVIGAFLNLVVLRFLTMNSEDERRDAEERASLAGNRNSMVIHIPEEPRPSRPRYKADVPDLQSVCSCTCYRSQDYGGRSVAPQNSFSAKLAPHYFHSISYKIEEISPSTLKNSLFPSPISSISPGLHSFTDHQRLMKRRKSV
KCNK9 block conf – confirmation of human KCNK9 potassium channel inhibitors. shares compounds with KCNK9 block. HEK293 KCNK9 cells, FluxOR thallium flux fluorescence. inhibition, % at 10 µM. 4,900 compounds, 43% hits;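 active = thallium signal inhibited by more than 5 SD of the compound-free buffer control wells, on both duplicate plates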
Kir2-1 spec – selectivity of KCNK9 modulators against mouse Kir2.1; shares compounds with KCNK9 block; Kir2.1 cells, FluxOR thallium flux fluorescence; inhibition, % at 10 µM; 4,900 compounds, 4% hits; AID 492993;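 active = thallium signal drop more than 5 SD beyond the mean of the no-compound control wells, seen in both duplicate plates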;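 note: signal is fluorescence rise after thallium addition divided by baseline fluorescence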
KCNK9 uninduced – second check of KCNK9 modulator effects in non-induced HEK293 cells; shares compounds with KCNK9 block; FluxOR thallium flux; inhibition, % at 10 µM; 4,900 compounds, 40% hits; AID 492997;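 active = thallium signal drop beyond 5 SD of the untreated control mean, on both duplicate plates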
KCNK3 confirm – human KCNK3 channel inhibition, confirmation assay. shares compounds with KCNK3 inh. CHO-KCNK3 thallium flux, FluxOR fluorescence; 0% buffer, 100% carvedilol maximal block. ratio percent of control, % at 10 µM. 2,400 compounds, 99% hits. AID 651638;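 active = ratio percent of control, averaged over triplicates, above buffer control mean plus 5 SD, cut at about 64% in these data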;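 note: ratio is the fluorescence rise from min to max over baseline after thallium stimulus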
KCNK3 uninduced – activity in cells without induced KCNK3 expression | shares compounds with KCNK3 inh | non-induced KCNK3 parental cells, FluxOR thallium flux; stronger effect = lower value | thallium flux ratio (lower = more inhibition) at 10 µM | 2,400 compounds, 40% hits | AID 651747;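 active = thallium flux ratio, averaged over three wells, more than 5 SD below the buffer control mean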;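 note: host cells are CHO cells without KCNK3 induction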
Numbers stand for hits; . = inactive; / = no result given. Compounds with a hit are over-represented: about 3.8% of the library has one in this group of screens.

SMILES	KCNQ1 act	hERG protect	KCNQ1 block	KCNK3 inh	Kir21 block	KCNK9 block	KCNK9 block conf	Kir2-1 spec	KCNK9 uninduced	KCNK3 confirm	KCNK3 uninduced
Cc1ccc(C(c2nnnn2C2CCCCC2)N(C)C2CCCCC2)cc1 (centres undefined)	.	.	.	.	.	-9.39	.	.	43.0%	117.0	0.131
CNc1nnc(CSc2nc3ccccc3s2)s1	.	.	.	.	.	.	/	/	/	/	/
COc1ccc(NC(=S)N2CCC(N(C)CC3CCCO3)CC2)cc1Cl (centres undefined)	.	.	.	.	.	.	/	/	/	/	/
COc1ccc(O)c(C(=O)c2coc(=N)c(C(=O)Nc3ccc(SC(F)F)cc3)c2)c1	.	.	.	.	.	.	/	/	/	/	/
Cc1c(C(=O)OCC(=O)c2c(N)n(CC(C)C)c(=O)n(C)c2=O)oc2ccccc12	.	.	.	.	.	.	.	.	.	/	/
CCCN(/C=N/c1sc2c(c1C#N)CCCCC2)CCC	.	.	.	-11	.	-19	69%	.	48%	105	.
COc1ccc(C2CC(c3ccc4ccccc4c3)=NN2C(=O)CNC2CCCCC2)cc1 (centres undefined)	.	.	.	-11	.	-8.9	44%	.	30%	133	.
CSc1nc(N2CCN(c3ccccc3Cl)CC2)c2ccccc2n1	.	.	.	.	.	-14.2	59.5%	.	33.5%	104.0	.
CC(=O)N/C(=N\OCc1ccc(Br)cc1)c1nonc1NC(C)=O	.	.	.	.	.	.	/	/	/	/	/
COc1ccc(NC(=O)N2CCCc3cc(C)ccc32)c(OC)c1	.	.	.	.	.	.	/	/	/	/	/
COn1c(SCc2cccc(Cl)c2)nc2ccccc2c1=O	.	.	.	-10.9	.	-9.66	50.0%	.	.	84.0	.
C=CCC(c1ccccc1F)N(CCN1CCOCC1)C(=O)Nc1cccc(Cl)c1 (centres undefined)	.	.	.	-8.94	.	-12.9	57.0%	.	39.5%	127.3	0.14
Cc1ccccc1Nc1nc(Nc2ccccc2C)nc(SC2=NCCS2)n1	.	.	.	-12.9	.	-9.89	37.0%	.	26.5%	124.0	0.117
Cc1ccc(S(=O)(=O)c2nc(NCc3ccc4c(c3)OCO4)sc2Cl)cc1	.	.	.	.	.	-11	42%	32%	42%	130	0.16
Cc1cccc(Nc2nc(C)nc3c2oc2ccccc23)c1	.	.	.	-9	.	-8.8	30%	.	26%	116	.
CCOC(=O)C1CCN(c2nc(-c3ccc(C)cc3)nc3ccccc23)CC1	.	.	.	-9.21	.	-8.16	48.5%	.	30.0%	108.3	.
O=C(c1cc(COc2c(F)cccc2F)on1)N1CCC(c2ccccc2F)C1 (centres undefined)	.	.	.	.	.	.	.	.	.	/	/
O=c1/c(=C\c2ccc(O)cc2)sc2n1C(c1ccccc1)C(c1ccccc1)=NN=2 (centres undefined)	.	.	.	.	.	-12.9	55.5%	.	52.0%	132.3	0.148
Oc1cc2c(cc1C(c1ccc(Cl)c(Cl)c1)N1CCCC1)OCO2 (centres undefined)	.	.	.	-12.4	.	-8.7	.	.	41.0%	136.3	0.15
Cc1c(CCOC(=O)C23CC4CC(CC(C)(C4)C2)C3)sc[n+]1CC(=O)c1ccccc1	.	.	.	.	.	.	/	/	/	/	/
Cc1c(C(=O)N(C)Cc2cccc(F)c2)oc2c(Cl)cccc12	.	.	.	-10.7	.	-13.9	47.0%	.	49.0%	104.0	.
O=S(=O)(c1ccc(Cl)cc1)N1CCCC1c1nc(-c2ccc(Cl)cc2)no1 (centres undefined)	.	.	.	.	.	.	/	/	/	/	/
